Test results from ChEMBL document CHEMBL1955829, “Synthesis and biological evaluation of 4β-sulphonamido and 4β-[(4'-sulphonamido)benzamide]podophyllotoxins as DNA topoisomerase-IIα and apoptosis inducing agents” (2012).
Activity calls are given as the source filed them. The rule behind the calls is not given here.

Tests used:
[1] = test system: A549; experiment: Growth inhibition of human A549 cells after 48 hrs by sulforhodamine B assay; type: functional; conditions: A549, 48 h
Summary of the method: (§1)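 Cells grown in DMEM with 10% FBS and 2 mM L-glutamine, plated at densities set by doubling time, and held 24 h before dosing. Exposure was 48 h to 0.1, 1, 10 and 100 µM in triplicate wells. Cells fixed with cold TCA (final 10%) 60 min at 4 °C and stained with 0.4% SRB 20 min. Bound dye eluted in 10 mM Tris base and read at 540 nm (690 nm reference). GI50 is the concentration giving 50% reduction in net protein gain versus control; values are the mean of three determinations.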

[2] = test system: HOP-62; experiment: Growth inhibition of human HOP62 cells after 48 hrs by sulforhodamine B assay; type: functional; conditions: HOP-62, 48 h; summary of the method: as §1
[3] = test system: ZR-75-1; experiment: Growth inhibition of human ZR-75-1 cells after 48 hrs by sulforhodamine B assay; type: functional; conditions: ZR-75-1, 48 h; summary of the method: as §1
[4] = test system: MCF7; experiment: Growth inhibition of human MCF7 cells after 48 hrs by sulforhodamine B assay; type: functional; conditions: MCF7, 48 h; summary of the method: as §1
[5] = test system: A2780; experiment: Growth inhibition of human A2780 cells after 48 hrs by sulforhodamine B assay; type: functional; conditions: A2780, 48 h; summary of the method: as §1
[6] = test system: COLO 205; experiment: Growth inhibition of human COLO205 cells after 48 hrs by sulforhodamine B assay; type: functional; conditions: COLO 205, 48 h; summary of the method: as §1
[7] = Growth inhibition of human DWD cells after 48 hrs by sulforhodamine B assay; type: functional; summary of the method: as §1
[8] = test system: COLO 205; experiment: Induction of apoptosis in human COLO205 cells assessed as down regulation of Bcl-2 at 4 uM after 24 hrs by ELISA; type: functional, cell-based
Summary of the method: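 Colo-205 cells treated 24 h at 4 µM, with etoposide and camptothecin as controls. Lysates added to Bcl2-antibody-coated wells, followed by a biotin-conjugated anti-human Bcl2 monoclonal antibody, in a Bcl2 ELISA.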

[9] = test system: COLO 205; experiment: Up-regulation of topoisomerase 2alpha in human COLO205 cells at 4 uM after 24 hrs by Western blotting analysis in presence of HDAC inhibitor, trichostatin A; type: functional, cell-based
Summary of the method: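 Colo-205 cells exposed 24 h to test agent plus TSA, each at 4 µM. Western blot of lysates probed for topo-IIα, with β-actin as loading control.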

[10] = test system: COLO 205; experiment: Cell cycle arrest in human COLO205 cells assessed as accumulation at G2/M phase at 4 uM after 24 hrs by FACS analysis (reference value: 25.92%); type: functional
Summary of the method: (§2)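 Colo-205 cells seeded at […] per 60 mm dish and treated 24 h at 4 µM; TSA arm used TSA at 4 µM for 12 h. Cells trypsinised, fixed in ice-cold 70% ethanol 30 min at 4 °C, RNase 1 mg/mL 30 min at 37 °C, then propidium iodide/citrate/Triton stain. DNA content of 20,000 events read by flow cytometry; phase percentages from histograms.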

[11] = test system: COLO 205; experiment: Cell cycle arrest in human COLO205 cells assessed as accumulation at S phase at 4 uM after 24 hrs by FACS analysis (reference value: 8.91%); type: functional; summary of the method: as §2
[12] = test system: COLO 205; experiment: Cytotoxicity against human COLO205 cells at 4 uM after 24 hrs by MTT assay; type: functional, cell-based
Summary of the method: (§3)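 Colo-205 cells plated at 10,000 per well, left overnight, then exposed 24 h at 2, 4 or 8 µM. MTT added for 2 h at 37 °C, formazan dissolved in extraction buffer, and optical density read at 570 nm against untreated cells.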

[13] = test system: COLO 205; experiment: Cell cycle arrest in human COLO205 cells assessed as accumulation at G0 phase at 4 uM after 24 hrs by FACS analysis (reference value: 4.29%); type: functional; summary of the method: as §2
[14] = test system: KB; experiment: Growth inhibition of human KB cells after 48 hrs by sulforhodamine B assay; type: functional; summary of the method: as §1
[15] = test system: COLO 205; experiment: Cytotoxicity against human COLO205 cells at 2 uM after 24 hrs by MTT assay; type: functional, cell-based; summary of the method: as §3
[16] = test system: COLO 205; experiment: Cytotoxicity against human COLO205 cells at 8 uM after 24 hrs by MTT assay; type: functional, cell-based; summary of the method: as §3
[17] = test system: COLO 205; experiment: Cell cycle arrest in human COLO205 cells assessed as accumulation at G1 phase at 4 uM after 24 hrs by FACS analysis (reference value: 60.89%); type: functional; summary of the method: as §2

COc1cc([C@@H]2c3cc4c(cc3[C@@H](NS(=O)(=O)c3cccc5nsnc35)[C@H]3COC(=O)[C@H]23)OCO4)cc(OC)c1OC
GI50 [1]: 2710 nM
GI50 [2]: 2210 nM
GI50 [3]: 2510 nM
GI50 [4]: 2210 nM
GI50 [5]: 2310 nM

COc1cc([C@@H]2c3cc4c(cc3[C@@H](NS(=O)(=O)c3ccc(-c5ccccc5)cc3)[C@H]3COC(=O)[C@H]23)OCO4)cc(OC)c1OC
GI50 [1]: 2000 nM
GI50 [6]: 2710 nM
GI50 [2]: 2010 nM
GI50 [3]: 2300 nM
GI50 [7]: 2210 nM
GI50 [4]: 2610 nM
GI50 [5]: 2110 nM

CC[C@@]1(O)C(=O)OCc2c1cc1n(c2=O)Cc2cc3ccccc3nc2-1
Activity [8]: Active
Activity [9]: inactive

COc1cc([C@@H]2c3cc4c(cc3[C@@H](NS(=O)(=O)c3cccc5cccnc35)[C@H]3COC(=O)[C@H]23)OCO4)cc(OC)c1OC
Percentage of cells in G2/M phase [10]: 28.19%
Percentage of cells in S phase [11]: 10.35%
GI50 [1]: 40 nM
GI50 [6]: 40 nM
Activity [12]: Active
GI50 [2]: 60 nM
GI50 [3]: 80 nM
Activity [13]: 3.06%
GI50 [14]: 60 nM
Activity [15]: Active
GI50 [7]: 170 nM
GI50 [4]: 120 nM
GI50 [5]: 80 nM
Activity [16]: Active
Activity [17]: 58.41%

COc1cc([C@@H]2c3cc4c(cc3[C@@H](NS(=O)(=O)c3cc(Cl)sc3Cl)[C@H]3COC(=O)[C@H]23)OCO4)cc(OC)c1OC
GI50 [1]: 140 nM
GI50 [6]: 150 nM
GI50 [2]: 2000 nM
GI50 [3]: 2500 nM
GI50 [14]: 2100 nM
GI50 [7]: 150 nM
GI50 [4]: 110 nM
GI50 [5]: 160 nM

COc1cc([C@@H]2c3cc4c(cc3[C@@H](NS(=O)(=O)c3ccc(Oc5ccccc5)cc3)[C@H]3COC(=O)[C@H]23)OCO4)cc(OC)c1OC
GI50 [1]: 2110 nM
GI50 [3]: 2310 nM
GI50 [14]: 2310 nM
GI50 [7]: 2910 nM
GI50 [4]: 2210 nM
GI50 [5]: 2400 nM

COc1cc([C@@H]2c3cc4c(cc3[C@@H](NC(=O)c3ccc(NS(=O)(=O)c5cccc6cccnc56)cc3)[C@H]3COC(=O)[C@H]23)OCO4)cc(OC)c1OC
GI50 [1]: 2510 nM
GI50 [6]: 2310 nM
GI50 [2]: 2610 nM
GI50 [7]: 140 nM
GI50 [4]: 2900 nM
GI50 [5]: 2420 nM

COc1ccc(S(=O)(=O)Nc2ccc(C(=O)N[C@@H]3c4cc5c(cc4[C@@H](c4cc(OC)c(OC)c(OC)c4)[C@H]4C(=O)OC[C@@H]43)OCO5)cc2)cc1
GI50 [6]: 2510 nM
GI50 [2]: 2710 nM
GI50 [3]: 2120 nM
GI50 [7]: 2020 nM
GI50 [4]: 160 nM

COc1cc([C@@H]2c3cc4c(cc3[C@@H](NC(=O)c3ccc(NS(=O)(=O)c5cccc6nsnc56)cc3)[C@H]3COC(=O)[C@H]23)OCO4)cc(OC)c1OC
GI50 [2]: 2910 nM
GI50 [3]: 2230 nM
GI50 [7]: 2800 nM
GI50 [4]: 170 nM
GI50 [5]: 2110 nM

COc1cc([C@@H]2c3cc4c(cc3[C@@H](NC(=O)c3ccc(NS(=O)(=O)c5ccc(-c6ccccc6)cc5)cc3)[C@H]3COC(=O)[C@H]23)OCO4)cc(OC)c1OC
GI50 [6]: 2800 nM
GI50 [3]: 2110 nM
GI50 [14]: 2500 nM
GI50 [7]: 2880 nM
GI50 [4]: 2300 nM
GI50 [5]: 2510 nM

COc1cc([C@@H]2c3cc4c(cc3[C@@H](NS(=O)(=O)c3sc(NC(C)=O)nc3C)[C@H]3COC(=O)[C@H]23)OCO4)cc(OC)c1OC
GI50 [1]: 120 nM
GI50 [6]: 110 nM
GI50 [2]: 160 nM
GI50 [3]: 170 nM
GI50 [14]: 170 nM
GI50 [7]: 140 nM
GI50 [4]: 150 nM
GI50 [5]: 150 nM

COc1cc([C@@H]2c3cc4c(cc3[C@@H](NS(=O)(=O)c3cccc5ccccc35)[C@H]3COC(=O)[C@H]23)OCO4)cc(OC)c1OC
GI50 [1]: 160 nM
GI50 [6]: 2100 nM
GI50 [2]: 2400 nM
GI50 [3]: 2100 nM
GI50 [14]: 2300 nM
GI50 [7]: 2000 nM
GI50 [4]: 90 nM
GI50 [5]: 1910 nM

COc1cc([C@@H]2c3cc4c(cc3[C@@H](NC(=O)c3ccc(NS(=O)(=O)c5ccc(Br)s5)cc3)[C@H]3COC(=O)[C@H]23)OCO4)cc(OC)c1OC
GI50 [2]: 2010 nM
GI50 [3]: 2900 nM
GI50 [7]: 2500 nM
GI50 [4]: 2710 nM
GI50 [5]: 2110 nM

COc1cc([C@@H]2c3cc4c(cc3[C@@H](NS(=O)(=O)c3ccc(S(=O)(=O)c5ccccc5)s3)[C@H]3COC(=O)[C@H]23)OCO4)cc(OC)c1OC
GI50 [3]: 2110 nM
GI50 [14]: 2110 nM
GI50 [7]: 2610 nM
GI50 [4]: 140 nM
GI50 [5]: 2300 nM

COc1cc([C@@H]2c3cc4c(cc3[C@@H](NC(=O)c3ccc(NS(=O)(=O)c5cccc6ccccc56)cc3)[C@H]3COC(=O)[C@H]23)OCO4)cc(OC)c1OC
GI50 [1]: 2600 nM
GI50 [6]: 2120 nM
GI50 [2]: 2220 nM
GI50 [3]: 2810 nM
GI50 [14]: 2000 nM
GI50 [4]: 2320 nM
GI50 [5]: 2000 nM

COc1cc([C@@H]2c3cc4c(cc3[C@@H](NC(=O)c3ccc(NS(=O)(=O)c5ccc(Oc6ccccc6)cc5)cc3)[C@H]3COC(=O)[C@H]23)OCO4)cc(OC)c1OC
GI50 [1]: 2700 nM
GI50 [2]: 2000 nM
GI50 [3]: 2900 nM
GI50 [14]: 2010 nM
GI50 [7]: 2100 nM

COc1cccc2c1C(=O)c1c(O)c3c(c(O)c1C2=O)C[C@@](O)(C(=O)CO)C[C@@H]3O[C@H]1C[C@H](N)[C@H](O)[C@H](C)O1 [DOXORUBICIN]
GI50 [6]: 140 nM
GI50 [2]: 140 nM
GI50 [14]: 170 nM
GI50 [7]: 100 nM
GI50 [4]: 170 nM
GI50 [5]: 160 nM

COc1cc([C@@H]2c3cc4c(cc3[C@@H](NS(=O)(=O)c3ccc(Br)s3)[C@H]3COC(=O)[C@H]23)OCO4)cc(OC)c1OC
Percentage of cells in G2/M phase [10]: 37.78%
Percentage of cells in S phase [11]: 16.51%
GI50 [1]: 120 nM
GI50 [6]: 40 nM
Activity [12]: Active
GI50 [2]: 40 nM
GI50 [3]: 180 nM
Activity [13]: 11.04%
GI50 [14]: 40 nM
Activity [15]: Active
GI50 [7]: 50 nM
GI50 [4]: 130 nM
GI50 [5]: 60 nM
Activity [16]: Active
Activity [17]: 34.67%
